The values that follow come from ChEMBL document CHEMBL2429803, “Animal toxicity of hairpin pyrrole-imidazole polyamides varies with the turn unit” (J Med Chem, 2013).

The test system of data set [1] is Mus musculus. Kind of data set: Toxicity in C57BL/6J mouse assessed as mild multifocal hepatocellular necrosis and apoptosis in liver at 1 mg/kg, sc administered every 3 days for a cycle of 3 injections measured 2 days post last injection. The data set is classed as organism-based. Further details: dose 1 mg/kg, route subcutaneous. Particulars: in vivo, 48 h. In outline:
(§1)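 Male C57BL/6J mice, 8 weeks old, given 1 mg/kg sc every 3 days for three injections and sacrificed 2 days after the last one. Two mice per group fixed in 10% formalin. A veterinary pathologist, blinded, examined cecum, duodenum, heart, ileum, kidney, liver, lung, pancreas, spleen and stomach. Lesions graded mild, moderate or severe.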

In data set [2] the test system is Mus musculus. The data set is described as follows: Acute toxicity in C57BL/6J mouse assessed as lesions in stomach at 1 to 10 mg/kg, sc after 9 days. The settings on record: in vivo, 216 h. The data set is classed as organism-based. Also noted: dose 1-10 mg/kg, route subcutaneous. In outline: (§2)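 Male C57BL/6J mice, 8 weeks old, received a single sc dose (1, 3 or 10 mg/kg in 25% DMSO/saline, n = 4 per group) and were sacrificed after 9 days. Two representative animals per group were fixed in 10% formalin. Cecum, duodenum, heart, ileum, kidney, liver, lung, pancreas, spleen and stomach were examined blind by a veterinary pathologist and lesions graded mild, moderate or severe.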

Data set [3] has as its system Mus musculus. Kind of data set: Acute toxicity in C57BL/6J mouse assessed as lesions in pancreas at 1 to 10 mg/kg, sc after 9 days. Also noted: dose 1-10 mg/kg, route subcutaneous. The data set is classed as organism-based. Particulars: in vivo, 216 h. In outline:
as §2

Data set [4] relates to Mus musculus. The data set is described as follows: Acute toxicity in C57BL/6J mouse assessed as lesions in lungs at 1 to 10 mg/kg, sc after 9 days. It is filed as organism-based. Also noted: dose 1-10 mg/kg, route subcutaneous. The settings on record: in vivo, 216 h. In outline: as §2
For data set [5], the system named is Mus musculus. The data set is described as follows: Acute toxicity in C57BL/6J mouse assessed as lesions in heart at 1 to 10 mg/kg, sc after 9 days. It is filed as organism-based. Also noted: dose 1-10 mg/kg, route subcutaneous. The settings on record: in vivo, 216 h. The procedure, abridged: as §2
The test system of data set [6] is Mus musculus. Kind of data set: Acute toxicity in C57BL/6J mouse assessed as lesions in GI tract at 1 to 10 mg/kg, sc after 9 days. The data set is classed as organism-based, Gastrointestinal tract. Also noted: dose 1-10 mg/kg, route subcutaneous. The settings on record: in vivo, 216 h. The procedure, abridged: as §2
Data set [7] deals with Mus musculus. Kind of data set: Acute toxicity in C57BL/6J mouse assessed as karyomegaly at 10 mg/kg, sc after 9 days. Also noted: dose 10 mg/kg, route subcutaneous. Particulars: in vivo, 216 h. It is filed as organism-based. In outline:
as §2

In data set [8] the test system is Mus musculus. The data set is described as follows: Acute toxicity in C57BL/6J mouse assessed as milder tubular regeneration at 10 mg/kg, sc after 9 days. The data set is classed as organism-based. Also noted: dose 10 mg/kg, route subcutaneous. Particulars: in vivo, 216 h. The procedure, abridged:
as §2

Data set [9] relates to Mus musculus. The data set is described as follows: Acute toxicity in C57BL/6J mouse assessed as hepatocellular necrosis and apoptosis at 3 mg/kg, sc after 9 days. The data set is classed as organism-based. Also noted: dose 3 mg/kg, route subcutaneous. The settings on record: in vivo, 216 h. In outline: as §2
Data set [10] concerns Mus musculus. The data set is described as follows: Acute toxicity in C57BL/6J mouse assessed as diffuse hepatocellular necrosis and apoptosis at 3 to 10 mg/kg, sc after 9 days. Further details: dose 3-10 mg/kg, route subcutaneous. The data set is classed as organism-based. The settings on record: in vivo, 216 h. In outline: as §2
Data set [11] has as its system Mus musculus. Kind of data set: Acute toxicity in C57BL/6J mouse at 10 mg/kg, sc after 9 days. The data set is classed as organism-based. Further details: dose 10 mg/kg, route subcutaneous. Particulars: in vivo, 216 h. The procedure, abridged: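 Single sc injection in male 8-week-old C57BL/6J mice (1, 3 or 10 mg/kg in 25% DMSO/saline; n = 4 per group), followed for 9 days with daily weighing, then sacrifice. Toxicity was assessed by blinded histopathology of two mice per group and by blinded serum ALT, AST, total bilirubin, BUN and creatinine from retroorbital blood of all mice.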

The test system of data set [12] is Mus musculus. The data set is described as follows: Acute toxicity in C57BL/6J mouse assessed as weight loss at 10 mg/kg, sc after 9 days. The data set is classed as organism-based. Further details: dose 10 mg/kg, route subcutaneous. Particulars: in vivo, 216 h. The procedure, abridged:
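Male C57BL/6J mice, 8 weeks old, were acclimated 3 days and then given a single sc injection of 1, 3 or 10 mg/kg in 25% DMSO/saline vehicle (up to 200 μL), n = 4 per group. Weight, behaviour and appearance were monitored daily for 9 days before sacrifice. The humane end point was visible duress or weight loss over 15% of the original.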

Data set [13] has as its system Mus musculus. The data set is described as follows: Toxicity in C57BL/6J mouse assessed as weight loss at 10 mg/kg, sc. The data set is classed as organism-based. Also noted: dose 10 mg/kg, route subcutaneous. The settings on record: in vivo. In outline: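 Single sc injection in 25% DMSO/saline to 8-week-old male C57BL/6J mice acclimated 3 days; groups of four receiving 1, 3 or 10 mg/kg. Weight monitored daily for 9 days, then sacrifice; euthanasia on visible duress or weight loss beyond 15% of original body weight.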

A short description of data set [14]: Metabolic stability in mouse liver microsomes after 1 hr by LC/MS/MS analysis in presence of NADPH. It is filed as ADME, Microsome. The settings on record: read-out: Stability. The procedure, abridged:
(§3)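 Compound incubated at 37 °C for 60 min with 1 mg/mL human or mouse liver microsomes in 100 mM KH2PO4, 3 mM MgCl2, pH 7.4, with 2 mM NADPH or without it. Stopped with ice-cold methanol, then precipitate removed. Analyzed by LC/MS/MS as % remaining versus time zero. Duplicates.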

The nature of data set [15]: Metabolic stability in mouse liver microsomes after 1 hr by LC/MS/MS analysis. The settings on record: read-out: Stability. It is filed as ADME, Microsome. In outline: as §3
Data set [16] is described as follows: Metabolic stability in human liver microsomes after 1 hr by LC/MS/MS analysis in presence of NADPH. Particulars: read-out: Stability. It is filed as ADME, Microsome. In outline:
as §3
In general terms: Liver microsomes are vesicles of endoplasmic reticulum, rich in cytochrome P450 enzymes.

A short description of data set [17]: Metabolic stability in human liver microsomes after 1 hr by LC/MS/MS analysis. The data set is classed as ADME, Microsome. The settings on record: read-out: Stability. The procedure, abridged:
as §3

For data set [18], the system named is Mus musculus. The data set is described as follows: Toxicity in C57BL/6J mouse assessed as karyomegaly in kidney at 1 mg/kg, sc administered every 3 days for a cycle of 3 injections measured 2 days post last injection. It is filed as organism-based. The settings on record: in vivo, 48 h. Also noted: dose 1 mg/kg, route subcutaneous. The procedure, abridged: as §1

For data set [19], the system named is Mus musculus. Kind of data set: Toxicity in C57BL/6J mouse assessed as epithelial necrosis and apoptosis in kidney at 1 mg/kg, sc administered every 3 days for a cycle of 3 injections measured 2 days post last injection. Particulars: in vivo, 48 h. Also noted: dose 1 mg/kg, route subcutaneous. The data set is classed as organism-based. In outline:
as §1

Data set [20] relates to Mus musculus. The data set is described as follows: Toxicity in C57BL/6J mouse assessed as mild tubular attenuation in kidney at 1 mg/kg, sc administered every 3 days for a cycle of 3 injections measured 2 days post last injection. The data set is classed as organism-based. Also noted: dose 1 mg/kg, route subcutaneous. Particulars: in vivo, 48 h. The procedure, abridged: as §1

In data set [21] the test system is Mus musculus. The data set is described as follows: Toxicity in C57BL/6J mouse assessed as morbidity at 1 mg/kg, sc administered every 3 days for a cycle of 3 injections. It is filed as organism-based. Further details: dose 1 mg/kg, route subcutaneous. Particulars: in vivo, 72 h. The procedure, abridged: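 Male C57BL/6J mice, 3 per group, given 1 mg/kg sc every 3 days. Weight recorded on injection days. Watched for signs of duress. Humane end point was visible duress or weight loss over 15% of starting body weight.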

The subject of data set [22] is Mus musculus. Kind of data set: Toxicity in C57BL/6J mouse assessed as weight loss at 1 mg/kg, sc administered every 3 days for a cycle of 3 injections. The data set is classed as organism-based. Further details: dose 1 mg/kg, route subcutaneous. The settings on record: in vivo, 72 h. The procedure, abridged:
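8-week-old male C57BL/6J mice, acclimated 3 days, groups of three, dosed sc in 25% DMSO/saline vehicle once every 3 days, sacrificed 2 days after the last injection. Body weight recorded on injection days and at end point; humane end point set at visible duress or >15% loss of original body weight.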

`CN(CCCNC(=O)c1cccc(C(=O)O)c1)CCCNC(=O)c1cc(NC(=O)c2cc(NC(=O)c3cc(NC(=O)c4nc(NC(=O)[C@H](N)CCNC(=O)c5cc(NC(=O)c6cc(NC(=O)c7cc(NC(=O)c8nccn8C)cn7C)cn6C)cn5C)cn4C)cn3C)cn2C)cn1C`: the Activity entry in the data set on Mus musculus [1] is on record as “Toxic”; in the data set on Mus musculus [2], “Non-toxic”; in the data set on Mus musculus [3], “Non-toxic”; in the data set on Mus musculus [4], “Non-toxic”; with Mus musculus [5] it was “Non-toxic”; with Mus musculus [6], “Non-toxic”. Besides, the Activity result with Mus musculus [7] is reported as “Toxic”; in the data set with Mus musculus [8] it was “Toxic”; in the data set with Mus musculus [9], “Toxic”; in the data set with Mus musculus [10], “Toxic”; with Mus musculus [11], “Non-toxic”; with Mus musculus [12], “Toxic”. Besides, the Activity in the data set with Mus musculus [13] is over 15%; in the data set on Mus musculus [18], “Toxic”; in the data set on Mus musculus [19] it was “Toxic”; in the data set on Mus musculus [20], “Toxic”; with Mus musculus [21], “Non-toxic”; with Mus musculus [22] it was “Non-toxic”. Further, the remaining at 1 h in data set [14], in [15], in data set [16] and in data set [17] was over 90% each time.
